According to ChEMBL document CHEMBL4609978, “Synthesis and evaluation of 2'-dihalo ribonucleotide prodrugs with activity against hepatitis C virus” (Bioorg Med Chem, 2020):

Legend:
Hepatitis C virus [1] = experiment: Antiviral activity against HCV genotype 1b Con1 infected in human HuH7 replicon cells assessed as inhibition of viral replication after 3 days by luciferase reporter gene assay; assay type: functional, organism-based, Hepacivirus hominis; conditions: subtype 1b Con1, Huh-7, 72 h
Method in brief: (§1)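 Stable subgenomic replicon cell lines (genotype 1a-H77 or 1b-Con1) carrying a luciferase reporter; compounds added in DMEM with 5% FBS, cells incubated 3 days with or without compound, then lysed and luciferase activity read; EC50 from nonlinear regression fit to 4-parameter logistic equation.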

Hepatitis C virus [2] = experiment: Antiviral activity against HCV genotype 1a H77 infected in human HuH7 replicon cells assessed as inhibition of viral replication after 3 days by luciferase reporter gene assay; assay type: functional, organism-based, Hepacivirus hominis; conditions: subtype 1a H77, Huh-7, 72 h; method in brief: as §1
[3] = Cytotoxicity against human HuH7 cells assessed as reduction in cell viability; assay type: cell-based, Huh-7; conditions: read-out: TD50 (the source's name)
[4] = Prodrug conversion in Beagle dog liver assessed as nucleotide triphosphate level at 5 mg/kg, po administered as single dose measured after 24 hrs by LC-MS/MS analysis; assay type: ADME, organism-based, Canis lupus familiaris; conditions: in vivo
[5] = Prodrug conversion in Beagle dog liver assessed as nucleotide triphosphate level at 5 mg/kg, po co-dosed with 5 mg/kg sofosbuvir measured after 4 hrs by LC-MS/MS analysis; assay type: ADME, organism-based, Canis lupus familiaris; conditions: in vivo
Method in brief: (§2)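 Beagle dogs (3 per time point) given single oral prodrug 5 mg/kg in EtOH:PEG-400:Phosal 53 MCT (10:30:60, w/w), cassette-dosed with sofosbuvir 5 mg/kg as internal standard; liver biopsies at 4 or 24 h, flash frozen, triphosphate measured by LC-MS/MS.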

[6] = Prodrug conversion in Beagle dog liver assessed as nucleotide triphosphate level at 5 mg/kg, po co-dosed with 5 mg/kg sofosbuvir measured after 24 hrs by LC-MS/MS analysis; assay type: ADME, organism-based, Canis lupus familiaris; conditions: in vivo; method in brief: as §2
Hepatitis C virus [7] = experiment: Antiviral activity against HCV genotype 3a expressing NS5B S282T mutant infected in human HuH7 replicon cells assessed as inhibition of viral replication after 4 days by luciferase reporter gene based assay; assay type: functional, organism-based, Hepacivirus hominis; conditions: subtype 3a, Huh-7, 96 h
Hepatitis C virus [8] = experiment: Antiviral activity against HCV genotype 3a expressing wild type NS5B infected in human HuH7 replicon cells assessed as inhibition of viral replication after 4 days by luciferase reporter gene based assay; assay type: functional, organism-based, Hepacivirus hominis; conditions: subtype 3a, Huh-7, 96 h
Hepatitis C virus [9] = experiment: Antiviral activity against HCV genotype 6a expressing wild type NS5B infected in human HuH7 replicon cells assessed as inhibition of viral replication after 4 days by luciferase reporter gene based assay; assay type: functional, organism-based, Hepacivirus hominis; conditions: subtype 6a, Huh-7, 96 h
[10] = Prodrug conversion in Beagle dog liver assessed as nucleotide triphosphate level at 5 mg/kg, po administered as single dose measured after 4 hrs by LC-MS/MS analysis; assay type: ADME, organism-based, Canis lupus familiaris; conditions: in vivo
Hepatitis C virus [11] = experiment: Antiviral activity against HCV genotype 1b Con1 expressing NS5B S282T mutant infected in human HuH7 replicon cells assessed as inhibition of viral replication after 4 days by luciferase reporter gene based assay; assay type: functional, organism-based, Hepacivirus hominis; conditions: subtype 1b Con1, Huh-7, 96 h
Hepatitis C virus [12] = experiment: Antiviral activity against HCV genotype 2a expressing NS5B S282T mutant infected in human HuH7 replicon cells assessed as inhibition of viral replication after 4 days by luciferase reporter gene based assay; assay type: functional, organism-based, Hepacivirus hominis; conditions: subtype 2a, Huh-7, 96 h
[13] = Unbound drug level in dog plasma; assay type: ADME, cell-free, Canis lupus familiaris
[14] = Prodrug conversion in human primary hepatocytes assessed as nucleotide triphosphate level at 100 uM incubated for 4 hrs and followed by compound washout for 20 hrs and measured following 24 hrs incubation period by LC-MS/MS analysis; assay type: ADME, cell-based, Hepatocyte
Method in brief: (§3)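 Cryopreserved primary human hepatocytes plated ~55,000 viable cells/well on collagen, medium changed after 4–6 h to Williams E maintenance medium with Geltrex 0.35 mg/mL, overnight at 37 °C; prodrug 100 µM for 4 h, then washed; second plate held a further 20 h drug-free; cells washed with ice-cold HBSS, triphosphate measured by LC-MS/MS at 4 or 24 h.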

[15] = Prodrug conversion in human primary hepatocytes assessed as nucleotide triphosphate level at 100 uM incubated for 4 hrs followed by compound wash-out for 20 hrs and measured following 4 hrs incubation period by LC-MS/MS analysis; assay type: ADME, cell-based, Hepatocyte; method in brief: as §3
[16] = Intrinsic clearance in dog hepatocytes; assay type: ADME, cell-based, Canis lupus familiaris, Hepatocyte; conditions: read-out: CLH (converted)
Hepatitis C virus [17] = experiment: Antiviral activity against HCV genotype 2a expressing wild type NS5B infected in human HuH7 replicon cells assessed as inhibition of viral replication after 4 days by luciferase reporter gene based assay; assay type: functional, organism-based, Hepacivirus hominis; conditions: subtype 2a, Huh-7, 96 h
Hepatitis C virus [18] = experiment: Antiviral activity against HCV genotype 1b Con1 expressing wild type NS5B infected in human HuH7 replicon cells assessed as inhibition of viral replication after 4 days by luciferase reporter gene based assay; assay type: functional, organism-based, Hepacivirus hominis; conditions: subtype 1b Con1, Huh-7, 96 h
[19] = Unbound drug level in human plasma; assay type: ADME, cell-free
Hepatitis C virus [20] = experiment: Antiviral activity against HCV genotype 4a expressing wild type NS5B infected in human HuH7 replicon cells assessed as inhibition of viral replication after 4 days by luciferase reporter gene based assay; assay type: functional, organism-based, Hepacivirus hominis; conditions: subtype 4a, Huh-7, 96 h
Hepatitis C virus [21] = experiment: Potency index, ratio of sofosbuvir EC50 to compound EC50 for HCV genotype 1a H77 infected in human HuH7 replicon cells assessed as inhibition of viral replication after 3 days by luciferase reporter gene assay; assay type: functional, Hepacivirus hominis, subtype 1a H77, Huh-7
Method in brief: (§4)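 Stable subgenomic luciferase-reporter replicon Huh-7 lines, genotype 1a-H77 or 1b-Con1. Test compound and sofosbuvir comparator each run in DMEM with 5% FBS for 3 days. Cells lysed and luciferase activity read. EC50 obtained by nonlinear regression to a 4-parameter logistic equation. Index is sofosbuvir EC50 divided by compound EC50, both from this assay.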

Hepatitis C virus [22] = experiment: Potency index, ratio of sofosbuvir EC50 to compound EC50 for HCV genotype 1b Con1 infected in human HuH7 replicon cells assessed as inhibition of viral replication after 3 days by luciferase reporter gene assay; assay type: functional, Hepacivirus hominis, subtype 1b Con1, Huh-7; method in brief: as §4
Hepatitis C virus [23] = experiment: Antiviral activity against HCV genotype 1b Con1 over expressing CES1 infected in human HuH7 replicon cells assessed as inhibition of viral replication after 3 days by luciferase reporter gene assay; assay type: functional, organism-based, Hepacivirus hominis; conditions: subtype 1b Con1, Huh-7, 72 h
[24] = Distribution coefficient, logD of compound by HT-LCMS analysis; assay type: physicochemical; conditions: octanol/water
[25] = Aqueous solubility of compound in pH 7.4 phosphate buffer; assay type: physicochemical
[26] = Stability in human plasma assessed as parent compound remaining after 4 hrs; assay type: ADME, cell-free; conditions: read-out: Stability
Method in brief: (§5)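 Prodrug incubated 4 h at 37 °C in dog or human plasma; result given as percent parent remaining.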

[27] = Stability in dog plasma assessed as parent compound remaining after 4 hrs; assay type: ADME, cell-free, Canis lupus familiaris; conditions: read-out: Stability; method in brief: as §5

CC(C)OC(=O)[C@H](C)N[P@](=O)(OC[C@H]1O[C@@H](n2ccc(=O)[nH]c2=O)[C@@](C)(F)[C@@H]1O)Oc1ccccc1
EC50 (Hepatitis C virus [1]): > 10000 nM
EC50 (Hepatitis C virus [2]): > 10000 nM
CC50 [3]: > 32000 nM

CC(C)OC(=O)[C@H](C)N[P@](=O)(OC[C@H]1O[C@@H](n2ccc(=O)[nH]c2=O)[C@](F)(Br)[C@@H]1O)Oc1ccccc1
EC50 (Hepatitis C virus [1]): 2500 nM
EC50 (Hepatitis C virus [2]): 3030 nM
CC50 [3]: 26500 nM

CC(C)OC(=O)[C@H](C)N[P@](=O)(OC[C@H]1O[C@@H](n2ccc(=O)[nH]c2=O)[C@](Cl)(Br)[C@@H]1O)Oc1ccccc1
Drug metabolism [4]: 0.049 µM
Drug metabolism [5]: 1.59 µM
Drug metabolism [6]: 1.02 µM
EC50 (Hepatitis C virus [7]): 142 nM
EC50 (Hepatitis C virus [8]): 31.4 nM
EC50 (Hepatitis C virus [9]): 22.7 nM
Drug metabolism [10]: 0.088 µM
EC50 (Hepatitis C virus [11]): 161 nM
EC50 (Hepatitis C virus [1]): 147 nM
EC50 (Hepatitis C virus [12]): 262 nM
fraction unbound [13]: 0.213
Drug metabolism [14]: 22 µM
Drug metabolism [15]: 110 µM
EC50 (Hepatitis C virus [2]): 114 nM
CLint scaled [16]: 113 mL/min/kg
EC50 (Hepatitis C virus [17]): 188 nM
EC50 (Hepatitis C virus [18]): 30.4 nM
CC50 [3]: 80000 nM
fraction unbound [19]: 0.113
EC50 (Hepatitis C virus [20]): 29.9 nM

CC(C)OC(=O)[C@H](C)N[P@](=O)(OC[C@H]1O[C@@H](n2ccc(=O)[nH]c2=O)C(Cl)(Cl)[C@@H]1O)Oc1ccccc1
Ratio EC50 (Hepatitis C virus [21]): 3 - 4
EC50 (Hepatitis C virus [1]): 48 nM
EC50 (Hepatitis C virus [2]): 43 nM
CC50 [3]: > 100000 nM
Ratio EC50 (Hepatitis C virus [22]): 3 - 4

CC(C)OC(=O)[C@H](C)N[P@@](=O)(OC[C@H]1O[C@@H](n2ccc(=O)[nH]c2=O)[C@](Cl)(Br)[C@@H]1O)Oc1ccccc1
Drug metabolism [4]: 0.036 µM
Drug metabolism [5]: 1.76 µM
Drug metabolism [6]: 1.26 µM
EC50 (Hepatitis C virus [23]): 218 nM
logD [24]: 3.21
Drug metabolism [10]: 0.143 µM
EC50 (Hepatitis C virus [1]): 515 nM
solubility [25]: > 200 µM
Drug metabolism [14]: 24 µM
Drug metabolism [15]: 102 µM
EC50 (Hepatitis C virus [2]): 412 nM

CC(C)OC(=O)[C@H](C)N[P@](=O)(OC[C@H]1O[C@@H](n2ccc(=O)[nH]c2=O)[C@](C)(F)[C@@H]1O)Oc1ccccc1 [SOFOSBUVIR]
EC50 (Hepatitis C virus [23]): 53 nM
EC50 (Hepatitis C virus [7]): 330 nM
EC50 (Hepatitis C virus [8]): 75.1 nM
EC50 (Hepatitis C virus [9]): 86.7 nM
EC50 (Hepatitis C virus [11]): 638 nM
EC50 (Hepatitis C virus [1]): 188 to 230 nM
EC50 (Hepatitis C virus [12]): 1000 nM
fraction unbound [13]: 0.323
remaining at 4 h [26]: 96%
solubility [25]: > 200 µM
Drug metabolism [14]: 122 µM
Drug metabolism [15]: 97 µM
EC50 (Hepatitis C virus [2]): 155 to 168 nM
CLint scaled [16]: 40 mL/min/kg
EC50 (Hepatitis C virus [17]): 681 nM
EC50 (Hepatitis C virus [18]): 62 nM
remaining at 4 h [27]: 93%
CC50 [3]: > 100000 nM
Fu [19]: 0.563
EC50 (Hepatitis C virus [20]): 78.5 nM

CC(C)OC(=O)C(C)(C)NP(=O)(OC[C@H]1O[C@@H](n2ccc(=O)[nH]c2=O)[C@](Cl)(Br)[C@@H]1O)Oc1ccccc1 (stereo partly drawn)
Drug metabolism [4]: 0.244 µM
Drug metabolism [5]: 4.2 µM
Drug metabolism [6]: 3.43 µM
EC50 (Hepatitis C virus [23]): 162 nM
logD [24]: 3.3
Drug metabolism [10]: 0.713 µM
EC50 (Hepatitis C virus [1]): 1380 nM
fraction unbound [13]: 0.13
remaining at 4 h [26]: 100%
solubility [25]: > 200 µM
Drug metabolism [14]: 40 µM
Drug metabolism [15]: 157 µM
EC50 (Hepatitis C virus [2]): 1090 nM
CLint scaled [16]: 133 mL/min/kg
remaining at 4 h [27]: 100%
fraction unbound [19]: 0.193

CC(C)OC(=O)[C@H](C)N[P@](=O)(OC[C@H]1O[C@@H](n2ccc(=O)[nH]c2=O)[C@@](Cl)(Br)[C@@H]1O)Oc1ccccc1
EC50 (Hepatitis C virus [1]): 258 nM
EC50 (Hepatitis C virus [2]): 200 nM
CC50 [3]: > 100000 nM

CC(C)OC(=O)[C@H](C)N[P@](=O)(OC[C@H]1O[C@@H](n2ccc(=O)[nH]c2=O)C(F)(F)[C@@H]1O)Oc1ccccc1
EC50 (Hepatitis C virus [1]): 286 nM
EC50 (Hepatitis C virus [2]): 226 nM
CC50 [3]: 384 nM

CC(C)OC(=O)[C@H](C)N[P@](=O)(OC[C@H]1O[C@@H](n2ccc(=O)[nH]c2=O)C(C)(C)C1O)Oc1ccccc1 (single isomer, unassigned)
EC50 (Hepatitis C virus [1]): 4750 nM
EC50 (Hepatitis C virus [2]): 5630 nM
CC50 [3]: 31600 nM

CC(C)OC(=O)[C@H](C)N[P@](=O)(OC[C@H]1O[C@@H](n2ccc(=O)[nH]c2=O)C(Br)(Br)[C@@H]1O)Oc1ccccc1
EC50 (Hepatitis C virus [1]): 522 nM
EC50 (Hepatitis C virus [2]): 408 nM
CC50 [3]: > 100000 nM

CC(C)OC(=O)[C@H](C)N[P@](=O)(OC[C@H]1O[C@@H](n2ccc(=O)[nH]c2=O)[C@](C)(Cl)[C@@H]1O)Oc1ccccc1
EC50 (Hepatitis C virus [1]): 167 nM
EC50 (Hepatitis C virus [2]): 139 nM
CC50 [3]: > 100000 nM

CC(C)OC(=O)[C@H](C)N[P@](=O)(OC[C@H]1O[C@@H](n2ccc(=O)[nH]c2=O)[C@@](F)(Cl)[C@@H]1O)Oc1ccccc1
Ratio EC50 (Hepatitis C virus [21]): 3 - 4
EC50 (Hepatitis C virus [1]): 61 nM
EC50 (Hepatitis C virus [2]): 53 nM
CC50 [3]: 11000 nM
Ratio EC50 (Hepatitis C virus [22]): 3 - 4
